Each compound was assayed on Rattus norvegicus (assay: Percent increase in liver weight in rats when administered perorally).
Type: functional
Work on O=C1c2ccccc2OCC1n1ccnc1 (stereo not given) yielded a Change of 16%.
Work on CC1Oc2cc(O)c(C(C)(C)C)cc2C(=O)C1n1ccnc1 (stereo not given) yielded a Change of 9%.
COc1cc(Br)c2c(c1)C(=O)C(n1ccnc1)CO2 (stereo not given) showed a Change of 6%.
In the case of O=C1c2ccccc2OC(c2ccccc2)C1n1ccnc1 (stereo not given), the Change is reported as 5%.
O=C1c2cc(Br)ccc2OCC1n1ccnc1 (stereo not given) showed a Change of 23%.
With Cc1nccn1C1COc2ccc(Cl)cc2C1=O (stereo not given) the Change was 14%.
Compound Cc1cc(Br)c2c(c1)C(=O)C(n1ccnc1)CO2 (stereo not given) has a Change of 7%.
Compound CN(C)c1ccc2c(c1)C(=O)C(n1ccnc1)CC2 (stereo not given) has a Change of 11%.
In the case of Clc1ccc2c(c1)C=C(n1ccnc1)CO2, the Change is reported as 2%.
In the case of O=C1c2cc([N+](=O)[O-])ccc2CCC1n1ccnc1 (stereo not given), the Change is reported as 5%.
In the case of O=C(O)c1ccc2c(c1)C(=O)C(n1ccnc1)CC2 (stereo not given), the Change is reported as -3%.

Each compound was assayed on Rattus norvegicus (assay: Percent change in total cholesterol concentration in serum from hypercholesterolemic rats at dose 37 mg/kg (po)).
Type: functional
CN(C)c1ccc2c(c1)C(=O)C(n1ccnc1)CC2 (stereo not given) was tested, and the Change was -37%.

What follows are compounds tested on Rattus norvegicus (assay: Percent change in total cholesterol concentration in serum from hypercholesterolemic rats at dose 45 mg/kg (po)).
Type: functional
Cc1cc(Br)c2c(c1)C(=O)C(n1ccnc1)CO2 (stereo not given) was tested, and the Change was -15%.
For O=C(O)c1ccc2c(c1)C(=O)C(n1ccnc1)CC2 (stereo not given), the Change was -5%.

What follows are compounds tested on Rattus norvegicus (assay: Percent change in total cholesterol concentration in serum from hypercholesterolemic rats at dose 50 mg/kg (po)).
Type: functional
O=C1c2ccccc2OCC1n1ccnc1 (stereo not given) gave a Change of 34%.
CC1Oc2cc(O)c(C(C)(C)C)cc2C(=O)C1n1ccnc1 (stereo not given) gave a Change of -7%.
COc1cc(Br)c2c(c1)C(=O)C(n1ccnc1)CO2 (stereo not given) showed a Change of 14%.
O=C1c2ccccc2OC(c2ccccc2)C1n1ccnc1 (stereo not given) showed a Change of 27%.
With O=C1c2cc(Br)ccc2OCC1n1ccnc1 (stereo not given) the Change was -50%.
Work on Cc1nccn1C1COc2ccc(Cl)cc2C1=O (stereo not given) yielded a Change of 39%.
With Clc1ccc2c(c1)C=C(n1ccnc1)CO2 the Change was -10%.
O=C1c2cc([N+](=O)[O-])ccc2CCC1n1ccnc1 (stereo not given) gave a Change of -16%.

Each compound was assayed on Rattus norvegicus (assay: Percent change in high density lipoproteins cholesterol concentration in serum from hypercholesterolemic rats at dose 37 mg/kg (po)).
Type: functional
Summary of the method: (§1)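 Rats were fed 1.5% cholesterol/0.5% cholic acid diet for 7 days, with compounds given by gavage over the last 4 days as a 0.5% Methocel suspension (0.5 mL/100 g). Rats were fasted overnight, killed on day 8 and bled under light CO₂ anesthesia. HDL was isolated by heparin-MnCl₂ precipitation (8000 rpm, 15 min, 4 °C). Total and HDL cholesterol were measured enzymatically-colorimetrically; % change vs control.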
CN(C)c1ccc2c(c1)C(=O)C(n1ccnc1)CC2 (stereo not given) showed a Change of 69%.

What follows are compounds tested on Rattus norvegicus (assay: Percent change in high density lipoproteins cholesterol concentration in serum from hypercholesterolemic rats at dose 45 mg/kg (po)).
Type: functional
Summary of the method: as §1
In the case of O=C(O)c1ccc2c(c1)C(=O)C(n1ccnc1)CC2 (stereo not given), the Change is reported as -9%.

The compounds below were run on Rattus norvegicus (assay: Percent change in high density lipoproteins cholesterol concentration in serum from hypercholesterolemic rats at dose 50 mg/kg (po)).
Type: functional
Summary of the method: as §1
In the case of O=C1c2ccccc2OCC1n1ccnc1 (stereo not given), the Change is reported as 4%.
In the case of CC1Oc2cc(O)c(C(C)(C)C)cc2C(=O)C1n1ccnc1 (stereo not given), the Change is reported as 32%.
For COc1cc(Br)c2c(c1)C(=O)C(n1ccnc1)CO2 (stereo not given), the Change was 64%.
Compound O=C1c2ccccc2OC(c2ccccc2)C1n1ccnc1 (stereo not given) has a Change of -3%.
For O=C1c2cc(Br)ccc2OCC1n1ccnc1 (stereo not given), the Change was 144%.
Compound Cc1nccn1C1COc2ccc(Cl)cc2C1=O (stereo not given) has a Change of 23%.
For Cc1cc(Br)c2c(c1)C(=O)C(n1ccnc1)CO2 (stereo not given), the Change was 21%.
For Clc1ccc2c(c1)C=C(n1ccnc1)CO2, the Change was 25%.
Work on O=C1c2cc([N+](=O)[O-])ccc2CCC1n1ccnc1 (stereo not given) yielded a Change of 23%.

Species on record: Rattus norvegicus
Test: Compound was tested in vitro for inhibition of Cholesterol biosynthesis in rat liver slices, % inhibition of [14C]acetate incorporation in neutral lipids at 2 e10-4 concentration
Type: functional
Summary of the method: (§2)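 Liver slices (250 mg) from fed male rats were incubated in Krebs-Ringer bicarbonate, pH 7.4, with 4 mM [2-¹⁴C]acetate under 95% O₂-5% CO₂. Compounds were tested at a final 2 × 10⁻⁴ M, or 5 × 10⁻⁵ M for one compound. ¹⁴C incorporation into cholesterol and into petroleum-ether-soluble nonsaponifiable neutral lipids gave % inhibition; mean of four determinations.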
With CN(C)c1ccc2c(c1)C(=O)C(n1ccnc1)CC2 (stereo not given) the Inhibition was 0%.

Species on record: Rattus norvegicus
Test: Compound was tested in vitro for inhibition of Cholesterol biosynthesis in rat liver slices, % inhibition of [14C]-acetate incorporation in cholesterol at 2 e10-4 concentration
Type: functional
Summary of the method: as §2
Compound CN(C)c1ccc2c(c1)C(=O)C(n1ccnc1)CC2 (stereo not given) has an Inhibition of 55%.

Reference: ChEMBL document CHEMBL1123418, “N-imidazolylchroman-4-ones, N-imidazolyl-1-tetralones, and their alcohols as hypolipemic agents raising high-density lipoproteins” (1986)
